This note sets out measurements from ChEMBL document CHEMBL3525931, “Stereoselective interaction of pantoprazole with ABCG2. II. In vitro flux analysis” (Drug Metab Dispos, 2012).

Data set [1] has as its target T1, Broad substrate specificity ATP-binding cassette transporter ABCG2 (Homo sapiens, UniProt Q9UNQ0).
T1 sequence (Q9UNQ0 whole entry): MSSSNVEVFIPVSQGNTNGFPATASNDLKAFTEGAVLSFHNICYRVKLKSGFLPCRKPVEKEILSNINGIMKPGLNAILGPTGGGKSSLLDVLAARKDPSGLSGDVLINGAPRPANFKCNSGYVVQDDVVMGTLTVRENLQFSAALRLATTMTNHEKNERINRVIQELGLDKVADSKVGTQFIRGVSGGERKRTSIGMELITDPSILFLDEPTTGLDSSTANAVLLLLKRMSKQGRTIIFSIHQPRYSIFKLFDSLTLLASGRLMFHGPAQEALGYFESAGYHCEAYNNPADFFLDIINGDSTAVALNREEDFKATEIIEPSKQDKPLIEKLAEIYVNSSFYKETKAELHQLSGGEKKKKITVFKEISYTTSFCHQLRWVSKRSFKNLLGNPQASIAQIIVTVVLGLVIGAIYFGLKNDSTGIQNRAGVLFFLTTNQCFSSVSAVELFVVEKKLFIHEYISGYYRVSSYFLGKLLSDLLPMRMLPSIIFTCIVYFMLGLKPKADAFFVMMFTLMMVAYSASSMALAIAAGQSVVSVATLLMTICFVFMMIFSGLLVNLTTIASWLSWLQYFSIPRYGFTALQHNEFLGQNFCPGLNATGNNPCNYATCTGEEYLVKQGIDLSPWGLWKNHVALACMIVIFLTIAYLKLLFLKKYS
The experiment in a line: Observed permeability in MDCK2 cells expressing human ABCG2 assessed as ABCG2-mediated apical to basolateral transport at 50 uM after 0.5 to 1 hrs by HPLC method. The data set is classed as ADME, cell-based. To be noted: mdck-ii. A digest of the protocol:
(§1)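 Mock (empty pcDNA3.1) or rat Abcg2/human ABCG2-transfected MDCKII, G418-selected, seeded on 3.0-μm Transwell filters at 1.0×10^6 cells/well, grown 4 days to TEER >200 Ω·cm². Single isomer loaded apical or basolateral in serum-free Opti-MEM I with 0.2 μCi/ml [3H]mannitol, 37°C 5% CO2. Receiver sampled at 0.5 and 1 h. Quantified by HPLC-UV 290 nm. Permeability = initial rate/(area × donor concentration). Efflux ratio = B→A rate / A→B rate. n = 3, mean ± S.D.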

Data set [2] deals with T2, ABCG2 (Homo sapiens, UniProt Q9UNQ0).
T2 sequence (Q9UNQ0 whole entry): T1 sequence (Q9UNQ0 whole entry)
The experiment in a line: Asymmetry efflux ratio in MDCK2 cells expressing human ABCG2 assessed as ABCG2-mediated drug transport ratio at 10 uM after 0.5 to 1 hrs by HPLC method. The data set is classed as ADME, cell-based. A digest of the protocol:
as §1

Data set [3] deals with T2, ABCG2. Put plainly: Asymmetry efflux ratio in MDCK2 cells expressing human ABCG2 assessed as ABCG2-mediated drug transport ratio at 30 uM after 0.5 to 1 hrs by HPLC method. The class given is ADME, cell-based. A digest of the protocol:
as §1

In data set [4] the target is T2, ABCG2. The experiment in a line: Asymmetry efflux ratio in MDCK2 cells expressing human ABCG2 assessed as ABCG2-mediated drug transport ratio at 50 uM after 0.5 to 1 hrs by HPLC method. The class given is ADME, cell-based. A digest of the protocol:
as §1

For data set [5], the target named is T2, ABCG2. The experiment in a line: Asymmetry efflux ratio in MDCK2 cells expressing human ABCG2 assessed as ABCG2-mediated drug transport ratio at 200 uM after 0.5 to 1 hrs by HPLC method. The data set is classed as ADME, cell-based. In short, it runs like this:
as §1

The target of data set [6] is T3, Broad substrate specificity ATP-binding cassette transporter ABCG2 (Rattus norvegicus, UniProt Q80W57).
T3 sequence (Q80W57 whole entry): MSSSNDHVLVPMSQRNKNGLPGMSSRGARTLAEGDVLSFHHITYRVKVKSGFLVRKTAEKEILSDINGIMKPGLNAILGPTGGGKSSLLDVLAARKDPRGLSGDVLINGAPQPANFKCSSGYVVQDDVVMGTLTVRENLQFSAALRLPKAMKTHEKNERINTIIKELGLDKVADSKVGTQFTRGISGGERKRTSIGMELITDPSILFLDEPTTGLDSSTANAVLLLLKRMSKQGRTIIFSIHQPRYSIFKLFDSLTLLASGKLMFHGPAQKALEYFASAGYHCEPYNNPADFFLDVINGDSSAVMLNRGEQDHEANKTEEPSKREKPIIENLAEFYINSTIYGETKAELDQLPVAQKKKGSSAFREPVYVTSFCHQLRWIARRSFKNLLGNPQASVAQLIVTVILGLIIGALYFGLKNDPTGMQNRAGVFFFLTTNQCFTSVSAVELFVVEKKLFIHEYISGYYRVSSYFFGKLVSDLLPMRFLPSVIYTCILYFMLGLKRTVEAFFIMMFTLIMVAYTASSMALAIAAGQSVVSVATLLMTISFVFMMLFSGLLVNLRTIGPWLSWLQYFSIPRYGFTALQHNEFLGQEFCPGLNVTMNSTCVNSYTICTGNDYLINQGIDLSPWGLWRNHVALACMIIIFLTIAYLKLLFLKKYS
The experiment in a line: Observed permeability in MDCK2 cells expressing rat ABCG2 assessed as ABCG2-mediated apical to basolateral transport at 30 uM after 0.5 to 1 hrs by HPLC method. The data set is classed as ADME, cell-based. The note with it: mdck-ii. A digest of the protocol:
as §1

For data set [7], the target named is T3, Broad substrate specificity ATP-binding cassette transporter ABCG2. The experiment in a line: Observed permeability in MDCK2 cells expressing rat ABCG2 assessed as ABCG2-mediated apical to basolateral transport at 200 uM after 0.5 to 1 hrs by HPLC method. The note with it: mdck-ii. The data set is classed as ADME, cell-based. In short, it runs like this:
as §1

Data set [8] has the same target. The experiment in a line: Observed permeability in MDCK2 cells expressing rat ABCG2 assessed as ABCG2-mediated basolateral to apical transport at 30 uM after 0.5 to 1 hrs by HPLC method. The data set is classed as ADME, cell-based. The note with it: mdck-ii. In short, it runs like this: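 rAbcg2-transfected MDCKII monolayers seeded at 1.0×10^6 cells/well on 3.0-μm filters, grown 4 days to TEER >200 Ω·cm². Serum-free Opti-MEM I on both sides. Individual PAN isomer plus 0.2 μCi/ml [3H]mannitol loaded basolaterally, 37°C, 5% CO2. Receiver sampled at 0.5 and 1 h, PAN quantified by HPLC-UV 290 nm. P_obs = initial transfer rate/(area × initial donor concentration). Mean ± S.D., n = 3.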

In data set [9] the target is T4, ABCG2 (Rattus norvegicus, UniProt Q80W57).
T4 sequence (Q80W57 whole entry): T3 sequence (Q80W57 whole entry)
Put plainly: Asymmetry efflux ratio in MDCK2 cells expressing rat ABCG2 assessed as ABCG2-mediated drug transport ratio at 200 uM after 0.5 to 1 hrs by HPLC method. The data set is classed as ADME, cell-based. A digest of the protocol:
as §1

Data set [10] in a line: Observed permeability in MDCK2 cells assessed as apical to basolateral transport at 10 uM after 0.5 to 1 hrs by HPLC method. The data set is classed as ADME, cell-based, Canis lupus familiaris. The note with it: dog, mdck-ii. In short, it runs like this:
as §1

Data set [11] in a line: Observed permeability in MDCK2 cells assessed as apical to basolateral transport at 50 uM after 0.5 to 1 hrs by HPLC method. The data set is classed as ADME, cell-based, Canis lupus familiaris. To be noted: dog, mdck-ii. A digest of the protocol:
as §1

A short description of data set [12]: Observed permeability in MDCK2 cells assessed as apical to basolateral transport at 200 uM after 0.5 to 1 hrs by HPLC method. The class given is ADME, cell-based, Canis lupus familiaris. The note with it: dog, mdck-ii. In short, it runs like this: as §1
Data set [13] can be described thus: Observed permeability in MDCK2 cells assessed as basolateral to apical transport at 10 uM after 0.5 to 1 hrs by HPLC method. The class given is ADME, cell-based, Canis lupus familiaris. The note with it: dog, mdck-ii. A digest of the protocol: as §1
The nature of data set [14]: Observed permeability in MDCK2 cells assessed as basolateral to apical transport at 3 to 200 uM after 0.5 to 1 hrs by HPLC method. The data set is classed as ADME, cell-based, Canis lupus familiaris. The note with it: dog, mdck-ii. A digest of the protocol:
as §1

Data set [15] can be described thus: Asymmetry efflux ratio in MDCK2 cells assessed as drug transport ratio at 30 uM after 0.5 to 1 hrs by HPLC method. The class given is ADME, cell-based, Canis lupus familiaris, MDCK-II. The note with it: dog, MDCK. A digest of the protocol: as §1
Data set [16] can be described thus: Asymmetry efflux ratio in MDCK2 cells assessed as drug transport ratio at 200 uM after 0.5 to 1 hrs by HPLC method. The data set is classed as ADME, cell-based, Canis lupus familiaris, MDCK-II. To be noted: dog, MDCK. A digest of the protocol:
as §1

Consider `COc1ccnc(C[S@@+]([O-])c2nc3cc(OC(F)F)ccc3[nH]2)c1OC`, for which the Papp is given as 79.6 uL/hr/cm2 in data set [1]; 33.5 uL/hr/cm2 in data set [6]; 126 uL/hr/cm2 in data set [7]; 206 uL/hr/cm2 in data set [8]; 114 uL/hr/cm2 in data set [10]; 123 uL/hr/cm2 in data set [11]. Moreover, the Papp stood at 142 uL/hr/cm2 in data set [12], 121 uL/hr/cm2 in data set [13] and 126 uL/hr/cm2 in [14]. Further, the efflux ratio at 10 µM in data set [2] was found to be 5.81. Further, the values for the efflux ratio at 30 µM in [3] and in data set [15] were 5.5 and 1.06, respectively. Moreover, the efflux ratio at 50 µM in data set [4] came to 2.45. Besides, the values for the efflux ratio at 200 µM in [5], in data set [9] and in data set [16] were 1.42, 1.29 and 0.98, respectively.
On to `COc1ccnc(C[S@+]([O-])c2nc3cc(OC(F)F)ccc3[nH]2)c1OC`, for which the Papp is given as 109 uL/hr/cm2 in data set [1]; 92.5 uL/hr/cm2 in data set [6]; 127 uL/hr/cm2 in data set [7]; 151 uL/hr/cm2 in [8]; 123 uL/hr/cm2 in data set [10]; 121 uL/hr/cm2 in [11]. Also, the figures for the Papp in data set [12], in data set [13] and in [14] were 130 uL/hr/cm2, 130 uL/hr/cm2 and 127 uL/hr/cm2, respectively. Further, in data set [2], the efflux ratio at 10 µM was 8.06. In addition, the efflux ratio at 30 µM worked out at 3.12 in [3] and 1.07 in data set [15]. Besides, the efflux ratio at 50 µM in data set [4] is 1.44. Moreover, the efflux ratio at 200 µM worked out at 1 in [5], 1.07 in [9] and 0.99 in [16].
